Screening data (PubChem BioAssay)
PolyA inhibitor: polyadenylation inhibitors in yeast reporter cells, primary screen, luminescence, S. cerevisiae; AID 1875, 2009; activity score, % at 12 µM; 300,000 compounds, 0.02% hits; S. cerevisiae SKY197-pL101 polyadenylation reporter, beta-gal luminescence; efflux-impaired pdr1/pdr3 knockout yeast; score 100 = 6 SD above DMSO;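 active means lowest replicate activity score at least 50, where 100 means six control SD above control mean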;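 further: yeast exposed to compound for 9 h at 30 °C; higher score means more reporter readthrough which indicates perturbed polyadenylation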
Mot1-301 SUMO: yeast Mot1-301 growth rescue at high temperature, primary screen, SUMOylation pathway inhibitor project, S. cerevisiae, ATP luminescence, 38.5C; S. cerevisiae Mot1-301 growth rescue; percent above DMSO median, 100 means doubled; growth rescue, % at 18.8 µM; 320,000 compounds, 1% hits;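 active means every valid replicate shows activation above 250% relative to neutral control wells; inactive means the rest, any valid replicate at or below 250%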;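 further: OY570 slx delta 5 strain wells were the positive control but not used for scaling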
NALP1 inh: NALP1 inflammasome inhibitors in reconstituted yeast, colorimetric, S. cerevisiae, triplicate retest | S. cerevisiae NALP1/ASC/caspase-1 growth, X-gal OD620, 72 h | inhibition, % at 10 µM | 280,000 compounds, 0.61% hits | AID 2071, 2009; in the data active means inhibition mostly above about 24%, no sharp cut-off; inactive means mostly below about 32%
IMP-1 inh-1: IMP-1 metallo-beta-lactamase inhibitors, primary screen, biochemical, epi-absorbance readout, Pseudomonas aeruginosa enzyme | metallo-beta-lactamase IMP-1 (Pseudomonas aeruginosa) | purified IMP-1, nitrocefin hydrolysis, epi-absorbance fluorescence | 290,000 compounds, 0.45% hits | inhibition, % at 5.6 µM;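 active means inhibition above the mean plus 3 SD of all compounds in the same screening run, cut at about 4.5% in these data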;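 further: 0% = IMP-1 with DMSO and 100% = DMSO wells lacking enzyme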
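Test system: recombinant IMP-1 enzyme, purified / Medium: HEPES buffer pH 7.1 with ZnSO4 and Brij 35 / Doses: single dose, 5.6 µM / Times: 25 °C, 15 min preincubation, 25 min reaction / Detection: Epi-absorbance via hydrolysed-nitrocefin quenching of white-plate fluorescence, 480/530 nm, EDTA stop / Evaluation: percent inhibition from optical density relative to buffer-blank wells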
VIM-2 inhibitor: VIM-2 metallo-beta-lactamase inhibitors, primary screen, biochemical, epi-absorbance readout, Pseudomonas aeruginosa enzyme | purified VIM-2, nitrocefin hydrolysis, epi-absorbance fluorescence | inhibition, % at 5.6 µM | 290,000 compounds, 0.89% hits | AID 1527, 2009;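 active means inhibition above the mean of all tested compounds plus 3 SD, cutoff set per screening run, cut at about 7.5% in these data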;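 further: red hydrolysis product quenches plate fluorescence so inhibitors raise well fluorescence; 0% = enzyme with DMSO and 100% = DMSO without enzyme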
NLRP3 yeast inh: NALP3 inflammasome inhibitors in reconstituted yeast, primary screen, luminescence, uHTS. Yeast reconstituted NLRP3/ASC/caspase-1, beta-gal luminescence, 24 h. inhibition, % at 10 µM. 330,000 compounds, 0.39% hits. AID 2825, 2010;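 active means inhibition of 50% or more; inactive means inhibition below 50%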;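 further: plate controls were induced DMSO wells for no effect and uninduced yeast grown without galactose for full effect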
IMP-1 inh-2: IMP-1 metallo-beta-lactamase inhibitors, confirmation, selectivity assay for selective VIM-2 inhibitor project, biochemical, epi-absorbance readout, triplicate; shares compounds with VIM-2 inhibitor; purified IMP-1, nitrocefin hydrolysis, epi-absorbance fluorescence; 1,300 tested, under 10 active; inhibition, % at 5.6 µM; call rule not given here;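 further: 0% = enzyme with vehicle and 100% = vehicle without enzyme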
VIM-2 FRET ctr: VIM-2 inhibitors in FRET format, confirmation, artefact control for selective VIM-2 inhibitor project, biochemical, epi-absorbance artifact exclusion; purified VIM-2, CCF2 FRET substrate hydrolysis; shares compounds with VIM-2 inhibitor; 1,300 compounds, 23% hits; inhibition, % at 5.6 µM; AID 1857, 2009;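 active means inhibition above the mean of all tested compounds plus 3 SD, cut at about 19% in these data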;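 further: 0% = VIM-2 plus DMSO and 100% = no enzyme wells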
TEM-1 counter: TEM-1 serine beta-lactamase inhibitors, counter-screen for VIM-2 inhibitor project, biochemical, epi-absorbance, HTS; inhibition, % at 5.6 µM; 1,300 compounds, 3% hits; shares compounds with VIM-2 inhibitor; AID 1866, 2009; Purified TEM-1, nitrocefin hydrolysis, epi-absorbance fluorescence;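 active means inhibition above that campaign's mean inhibition plus 3 SD, cut at about 0.46% in these data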;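 further: 0% = TEM-1 with DMSO and 100% = TEM-1 with 100 µM potassium clavulanate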
Target sequence (P62593 whole entry, looked up): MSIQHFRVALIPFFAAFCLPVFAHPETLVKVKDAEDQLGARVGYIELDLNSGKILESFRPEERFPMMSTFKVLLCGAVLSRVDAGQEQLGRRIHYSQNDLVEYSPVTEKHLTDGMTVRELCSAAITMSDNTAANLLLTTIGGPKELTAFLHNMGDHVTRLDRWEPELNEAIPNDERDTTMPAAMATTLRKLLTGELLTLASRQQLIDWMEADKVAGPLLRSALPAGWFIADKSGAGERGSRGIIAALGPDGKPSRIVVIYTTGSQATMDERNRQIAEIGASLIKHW
VIM-2 inh conf: VIM-2 metallo-beta-lactamase inhibitors, confirmation, biochemical, epi-absorbance, hits shared with IMP-1 screen. shares compounds with VIM-2 inhibitor. purified VIM-2, nitrocefin hydrolysis. inhibition, % at 5.6 µM. 1,300 compounds, 96% hits;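 active means inhibition of the VIM-2 beta-lactamase enzyme above about 11% from the earlier first-round screen, limit read from the data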;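 further: 0% = VIM-2 with DMSO and 100% = buffer wells without enzyme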
Starred values were filed as active, the others as inactive; . = no result shown. An excerpt weighted towards active compounds, which were near 2.9% of everything screened.

SMILES	PolyA inhibitor	Mot1-301 SUMO	NALP1 inh	IMP-1 inh-1	VIM-2 inhibitor	NLRP3 yeast inh	IMP-1 inh-2	VIM-2 FRET ctr	TEM-1 counter	VIM-2 inh conf
Cc1ccc(S(=O)(=O)CCC(=O)OCC(=O)c2cc(C)n(C)c2C)cc1	.	15	.	.	.	3	.	.	.	.
Cc1cccn2c(=O)c3cc(C(=O)NCc4ccc(F)cc4)c(=N)n(CC4CCCO4)c3nc12 (stereo unspecified)	9	162	4	-2	3	12	.	.	.	.
COc1cc(C(=O)NNC(=O)CN2C(=O)NC(C)(c3ccc(C)cc3)C2=O)cc(OC)c1OC (stereo unspecified)	.	-3	.	.	.	4	.	.	.	.
CCCCN(CC(O)COc1cccc(C)c1)CC(O)COc1cccc(C)c1 (stereo unspecified)	8	-10	16	-4	-1	15	.	.	.	.
C=CCn1c(=N)c(C(=O)OCC)cc2c(=O)n3cccc(C)c3nc21	.	-12	.	-3	13*	.	-3	-44	-5	26*
COc1ccc(-c2cc(C(F)(F)F)n3nc(C(=O)N4CCN5CCCC5C4)cc3n2)cc1OC (stereo unspecified)	9	-1	12	-1	26*	14	-3	0	-6	40*
CC(Oc1ccc2c3c(c(=O)oc2c1)CCCC3)C(=O)NCCCn1ccnc1 (stereo unspecified)	10	4	-20	-4	23*	1	-4	-6	-6	40*
CCOC(=O)C(C(=O)OCC)c1cc(Br)c2noc3c2c1C(=O)c1ccccc1-3	19	1	28	-3	-2	17	.	.	.	.
Cc1cc(OCC(=O)NCCCn2ccnc2)c2c(C)c(C)c(=O)oc2c1	-10	330	0	-2	80*	11	-4	-3	-9	85*
O=C(NCCCN1CCOCC1)c1nn2c(C(F)(F)F)cc(-c3ccco3)nc2c1Cl	-6	5	8	-1	12*	13	-2	-1	-5	18*
CCCCn1c(-c2sccc2C)n[nH]c1=S	-5	-3	-11	-2	39*	14	-2	67*	-8	50*
Cc1ccccc1NC(=O)Cn1c(=O)oc2ccccc21	-29	-11	16	-5	0	11	.	.	.	.
Cn1c(-c2sccc2OCc2ccc(Cl)cc2Cl)n[nH]c1=S	-17	-15	19	-4	34*	30	-3	62*	-8	43*
Cc1cc(NCCCN)nc(-c2ccccc2O)n1	2	-29	-3	-4	36*	35	-3	-1	-7	54*
O=C(O)CC/C(=C\c1ccc(N2CCOCC2)c([N+](=O)[O-])c1)c1nc2ccccc2s1	-20	.	6	0	0	.	.	.	.	.
CCC(C)NC(=O)C1(O)c2cc(Br)ccc2NC(=O)N1c1cccc(OC)c1 (stereo unspecified)	-5	9	13	-3	-2	16	.	.	.	.
Cn1c(C(=O)NCCN2CCCCCC2)cc2c(=O)n(C)c3ccccc3c21	11	24	13	-1	19*	-3	0	7	-7	29*
COc1ccccc1-n1c(-c2ccccc2)n[nH]c1=S	-7	.	2	-4	15*	8	-2	46*	-7	26*
O=C(C1CCCO1)N1N=C(c2ccc(Br)cc2)CC1c1ccco1 (stereo unspecified)	-15	128	31	-2	18*	22	-3	57*	-5	36*
CCN1CCN(c2ccc(NC(=O)c3ccc(Cl)c(N4CCCC4=O)c3)cc2)CC1	18	-9	14	-4	26*	12	-2	-1	-5	42*
CCN1CCN(C(=O)CCc2nc3ccccc3c(=O)[nH]2)CC1	6	.	13	0	21*	14	-3	-2	-5	43*
COc1cc(Br)cc2cc(C(=O)OC3CCN(C)CC3)c(=O)oc12	29	-17	.	-1	14*	12	-3	1	-6	22*
CCOC(=O)COc1ccc2c(c1)c(C(C)=O)c(C)n2-c1ccc(OC)cc1	3	-25	8	-2	-3	7	.	.	.	.
CCCNC(=O)c1ccc(-c2nn(C)c(=O)c3ccccc23)cc1	-7	-2	-4	-2	3	25	.	.	.	.
Cc1nn2c(N3CCN(CCO)CC3)c3c(nc2c1-c1ccccc1)CCCC3	5	7	2	-3	37*	16	-4	-4	-7	59*
SMILES	PolyA inhibitor	Mot1-301 SUMO	NALP1 inh	IMP-1 inh-1	VIM-2 inhibitor	NLRP3 yeast inh	IMP-1 inh-2	VIM-2 FRET ctr	TEM-1 counter	VIM-2 inh conf
Cc1nn2c(-c3ccc(S(=O)(=O)N4CCN(C)CC4)o3)nnc2c2ccccc12	4	-2	13	-1	24*	19	-1	4	-5	34*
CN1CCN(c2ccc(NC(=S)NC(=O)/C=C/c3ccco3)cc2)CC1	-8	5	-11	1	50*	24	0	-3	-2	67*
Cc1ccc(/C=C2/SC(=S)N(C3CCCCC3)C2=O)o1	-3	-2	-2	0	-4	-1	.	.	.	.
C=CCn1c(CCC(O)COCCCCC)n[nH]c1=S (stereo unspecified)	0	-11	-22	-4	-2	4	.	.	.	.
CCc1cc2c(CN3CCN(CC)CC3)cc(=O)oc2cc1O	18	-10	7	0	21*	-10	-4	-22	-6	25*
Cc1nccc(-c2ccc(-n3cnc4ccccc43)cc2)n1	1	168	-3	0	17*	26	-3	-2	-6	33*
COc1ccccc1-c1ccc(/C=C2/C=C(C)OC2=O)o1	-21	379	19	-1	-1	12	.	.	.	.
Cn1cc(CN2CCC(C(=O)Nc3ccc(Oc4ccccc4F)cc3)CC2)cn1	-5	.	30	-2	-3	10	.	.	.	.
